Source: ChEMBL document CHEMBL1123589, “Phenylpiperazine-based radiopharmaceuticals for brain imaging. 3. Synthesis and evaluation of radioiodinated 1-alkyl-4-phenylpiperazines” (J Med Chem, 1987)

Columns and labels:
Conditions in all cases: in vivo
Rattus norvegicus [1] = assay: The biodistribution of the [125I]-labeled compound in rats after intravenous injection was evaluated in adrenal at 0.25 hrs; value ranges from 0.58-0.61 (ID.kg/g); format: ADME, organism-based
Procedure, shortened: (§1)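 Male Sprague-Dawley rats (250–300 g) under ether anesthesia were given an iv injection of no-carrier-added 125I-labelled agent (10–15 μCi in 0.1 mL saline). The agent was iodinated with chloramine-T in acetate buffer and purified by C-18 HPLC. Groups of N = 3 were killed at 0.25, 1 and 4 h. Blood and tissues were weighed and γ-counted. Values are % ID·kg/g, mean (range).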

Rattus norvegicus [2] = assay: The biodistribution of the [125I]-labeled compound in rats after intravenous injection was evaluated in adrenal at 1.00 hrs; value ranges from 0.83-0.85 (ID.kg/g); format: ADME, organism-based; procedure, shortened: as §1
Rattus norvegicus [3] = assay: The biodistribution of the [125I]-labeled compound in rats after intravenous injection was evaluated in adrenal at 4.00 hrs; value ranges from 0.90-0.97 (ID.kg/g); format: ADME, organism-based; procedure, shortened: as §1
Rattus norvegicus [4] = assay: The biodistribution of the [125I]-labeled compound in rats after intravenous injection was evaluated in blood at 0.25 hrs (ID.kg/g); format: ADME, organism-based; procedure, shortened: as §1
Rattus norvegicus [5] = assay: The biodistribution of the [125I]-labeled compound in rats after intravenous injection was evaluated in blood at 1.00 hrs (ID.kg/g); format: ADME, organism-based; procedure, shortened: as §1
Rattus norvegicus [6] = assay: The biodistribution of the [125I]-labeled compound in rats after intravenous injection was evaluated in blood at 4.00 hrs (ID.kg/g); format: ADME, organism-based; procedure, shortened: as §1
Rattus norvegicus [7] = assay: The biodistribution of the [125I]-labeled compound in rats after intravenous injection was evaluated in brain at 0.25 hrs (ID.kg/g); format: ADME, organism-based; procedure, shortened: as §1
Rattus norvegicus [8] = assay: The biodistribution of the [125I]-labeled compound in rats after intravenous injection was evaluated in heart at 0.25 hrs; value ranges from 0.11-0.15 (ID.kg/g); format: ADME, organism-based; procedure, shortened: as §1
Rattus norvegicus [9] = assay: The biodistribution of the [125I]-labeled compound in rats after intravenous injection was evaluated in heart at 1.00 hrs (ID.kg/g); format: ADME, organism-based; procedure, shortened: as §1
Rattus norvegicus [10] = assay: The biodistribution of the [125I]-labeled compound in rats after intravenous injection was evaluated in lung at 4.00 hrs; value ranges from 0.19-0.25 (ID.kg/g); format: ADME, organism-based
Procedure, shortened: (§2)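 Male Sprague-Dawley rats (250–300 g), under ether anesthesia, given 10–15 μCi of the NCA ¹²⁵I-labeled agent iv in 0.1 mL saline. Groups of N = 3 were killed at 0.25, 1 or 4 h. Blood and tissues were removed, weighed and counted in a γ-well scintillation counter. Values are mean % ID·kg/g (range).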

Rattus norvegicus [11] = assay: The biodistribution of the [125I]-labeled compound in rats after intravenous injection was evaluated in muscle at 0.25 hrs (ID.kg/g); format: ADME, organism-based, Muscle tissue
Procedure, shortened: (§3)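 Male Sprague-Dawley rats (250–300 g) under ether anesthesia given iv 0.1 mL saline containing 10–15 μCi of NCA ¹²⁵I-labeled agent (chloramine-T iodination, HPLC-purified). Groups of 3 killed at 0.25, 1 and 4 h. Blood and tissues excised, weighed and γ-counted. Values are mean (range) of % injected dose × body mass (kg) per gram of tissue.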

Rattus norvegicus [12] = assay: The biodistribution of the [125I]-labeled compound in rats after intravenous injection was evaluated in muscle at 4.00 hrs (ID.kg/g); format: ADME, organism-based, Muscle tissue; procedure, shortened: as §3
Rattus norvegicus [13] = assay: The biodistribution of the [125I]-labeled compound in rats after intravenous injection was evaluated in thyroid at 0.25 hrs; value ranges from 1.12-1.29 (ID.kg/g); format: ADME, organism-based, Thyroid gland; procedure, shortened: as §3
Rattus norvegicus [14] = assay: The biodistribution of the [125I]-labeled compound in rats after intravenous injection was evaluated in thyroid at 1.00 hrs; value ranges from 1.22-1.36 (ID.kg/g); format: ADME, organism-based, Thyroid gland; procedure, shortened: as §3
Rattus norvegicus [15] = assay: The biodistribution of the [125I]-labeled compound in rats after intravenous injection was evaluated in brain at 4.00 hrs; value ranges from 0.17-0.21 (ID.kg/g); format: ADME, organism-based; procedure, shortened: as §1
Rattus norvegicus [16] = assay: The biodistribution of the [125I]-labeled compound in rats after intravenous injection was evaluated in fat at 0.25 hr (ID. kg/g); format: ADME, organism-based, Adipose tissue; procedure, shortened: as §1
Rattus norvegicus [17] = assay: The biodistribution of the [125I]-labeled compound in rats after intravenous injection was evaluated in fat at 1.00 hrs (ID.kg/g); format: ADME, organism-based, Adipose tissue; procedure, shortened: as §1
Rattus norvegicus [18] = assay: The biodistribution of the [125I]-labeled compound in rats after intravenous injection was evaluated in brain at 1.00 hrs; value ranges from 0.23-0.32 (ID.kg/g); format: ADME, organism-based; procedure, shortened: as §1
Rattus norvegicus [19] = assay: The biodistribution of the [125I]-labeled compound in rats after intravenous injection was evaluated in fat at 4.00 hrs (ID.kg/g); format: ADME, organism-based, Adipose tissue; procedure, shortened: as §1
Rattus norvegicus [20] = assay: The biodistribution of the [125I]-labeled compound in rats after intravenous injection was evaluated in kidney at 4.00 hrs; value ranges from 0.18-0.23 (ID.kg/g); format: ADME, organism-based; procedure, shortened: as §2
Rattus norvegicus [21] = assay: The biodistribution of the [125I]-labeled compound in rats after intravenous injection was evaluated in liver at 0.25 hr; value ranges from 0.19-0.27 (ID.kg/g); format: ADME, organism-based; procedure, shortened: as §2
Rattus norvegicus [22] = assay: The biodistribution of the [125I]-labeled compound in rats after intravenous injection was evaluated in liver at 4.00 hrs; value ranges from 0.42-0.55 (ID.kg/g); format: ADME, organism-based; procedure, shortened: as §2
Rattus norvegicus [23] = assay: The biodistribution of the [125I]-labeled compound in rats after intravenous injection was evaluated in lung at 0.25 hrs; value ranges from 0.55-0.57 (ID.kg/g); format: ADME, organism-based; procedure, shortened: as §2
Rattus norvegicus [24] = assay: The biodistribution of the [125I]-labeled compound in rats after intravenous injection was evaluated in lung at 1.00 hrs; value ranges from 0.33-0.37 (ID.kg/g); format: ADME, organism-based; procedure, shortened: as §2
Rattus norvegicus [25] = assay: The biodistribution of the [125I]-labeled compound in rats after intravenous injection was evaluated in liver at 1.00 hrs; value ranges from 0.34-0.44 (ID.kg/g); format: ADME, organism-based; procedure, shortened: as §2
Rattus norvegicus [26] = assay: The biodistribution of the [125I]-labeled compound in rats after intravenous injection was evaluated in kidney at 0.25 hr; value ranges from 0.37-0.45 (ID.kg/g); format: ADME, organism-based; procedure, shortened: as §2
Rattus norvegicus [27] = assay: The biodistribution of the [125I]-labeled compound in rats after intravenous injection was evaluated in kidney at 1.00 hrs; value ranges from 0.29-0.35 (ID.kg/g); format: ADME, organism-based; procedure, shortened: as §2
Rattus norvegicus [28] = assay: The biodistribution of the [125I]-labeled compound in rats after intravenous injection was evaluated in heart at 4.00 hrs; value ranges from 0.05-0.06 (ID.kg/g); format: ADME, organism-based; procedure, shortened: as §2
Rattus norvegicus [29] = assay: The biodistribution of the [125I]-labeled compound in rats after intravenous injection was evaluated in thyroid at 4.00 hrs; value ranges from 3.21-5.02 (ID.kg/g); format: ADME, organism-based, Thyroid gland; procedure, shortened: as §3
Rattus norvegicus [30] = assay: The biodistribution of the [125I]-labeled compound in rats after intravenous injection was evaluated in muscle at 1.00 hrs (ID.kg/g); format: ADME, organism-based, Muscle tissue; procedure, shortened: as §3

CC(C)CN1CCN(c2ccc(I)cc2)CC1
Biodistribution (Rattus norvegicus [1]): 0.61%
Biodistribution (Rattus norvegicus [2]): 0.85%
Biodistribution (Rattus norvegicus [3]): 0.97%
Biodistribution (Rattus norvegicus [4]): 0.01 % ID·kg/g
Biodistribution (Rattus norvegicus [5]): 0.01 % ID·kg/g
Biodistribution (Rattus norvegicus [6]): 0.01 % ID·kg/g
Biodistribution (Rattus norvegicus [7]): 0.25%
Biodistribution (Rattus norvegicus [8]): 0.15%
Biodistribution (Rattus norvegicus [9]): 0.09%
Biodistribution (Rattus norvegicus [10]): 0.25%
Biodistribution (Rattus norvegicus [11]): 0.03 % ID·kg/g
Biodistribution (Rattus norvegicus [12]): 0.03 %ID·kg/g
Biodistribution (Rattus norvegicus [13]): 1.29%
Biodistribution (Rattus norvegicus [14]): 1.36%
Biodistribution (Rattus norvegicus [15]): 0.21%
Biodistribution (Rattus norvegicus [16]): 0.02 % ID·kg/g
Biodistribution (Rattus norvegicus [17]): 0.02 % ID·kg/g
Biodistribution (Rattus norvegicus [18]): 0.32%
Biodistribution (Rattus norvegicus [19]): 0.04%
Biodistribution (Rattus norvegicus [20]): 0.23%
Biodistribution (Rattus norvegicus [21]): 0.27%
Biodistribution (Rattus norvegicus [22]): 0.55%
Biodistribution (Rattus norvegicus [23]): 0.57%
Biodistribution (Rattus norvegicus [24]): 0.37%
Biodistribution (Rattus norvegicus [25]): 0.44%
Biodistribution (Rattus norvegicus [26]): 0.45%
Biodistribution (Rattus norvegicus [27]): 0.35%
Biodistribution (Rattus norvegicus [28]): 0.07%
Biodistribution (Rattus norvegicus [29]): 5.02%
Biodistribution (Rattus norvegicus [30]): 0.02 %ID·kg/g
